In ChEMBL document CHEMBL3352444, “Bioactive spirobisnaphthalenes from the endophytic fungus Berkleasmium sp” (J Nat Prod, 2014) one finds MIC and IC50 data, which are given here for 17 molecules.

The test system of assay [1] is Bacillus subtilis. Briefly: Antibacterial activity against Bacillus subtilis ATCC 11562 by modified broth dilution method. Format: functional. A digest of the protocol: (§1)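 MIC read in 96-well plates by a modified broth dilution test; streptomycin sulfate as positive control.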
In general terms: Broth dilution looks for growth in wells or tubes with falling amounts of substance.

Assay [2] deals with Agrobacterium tumefaciens. Briefly: Antibacterial activity against Agrobacterium tumefaciens No.8 ATCC 11158 by modified broth dilution method. Format: functional. A digest of the protocol:
as §1

The test system of assay [3] is Staphylococcus haemolyticus. Briefly: Antibacterial activity against Staphylococcus haemolyticus ATCC 29970 by modified broth dilution method. Format: functional. The method, boiled down: as §1
The test system of assay [4] is Ralstonia solanacearum. Briefly: Antibacterial activity against Ralstonia solanacearum ATCC 11696 by modified broth dilution method. Type of assay: functional.
Assay [5] relates to Pseudomonas. Briefly: Antibacterial activity against Pseudomonas lachrymans ATCC 11921 by modified broth dilution method. Format: functional. A digest of the protocol: as §1
Assay [6] deals with Xanthomonas vesicatoria. Briefly: Antibacterial activity against Xanthomonas vesicatoria ATCC 11633 by modified broth dilution method. Format: functional. A digest of the protocol: as §1
Assay [7] deals with Pyricularia oryzae. Briefly: Antifungal activity against Magnaporthe oryzae assessed as inhibition of spore germination incubated for 8 hrs. Type of assay: functional, organism-based.
Assay [8] can be described thus: Cytotoxicity against human HCT8 cells by MTT assay. As to conditions: HCT-8. A general note: Tetrazolium dyes change colour on reduction, which living cells bring about.
A short description of assay [9]: Cytotoxicity against human Bel7402 cells by MTT assay. To be noted: Bel-7402.
Assay [10] can be described thus: Cytotoxicity against human BGC823 cells by MTT assay. To be noted: BGC-823.
Assay [11] deals with A549. Briefly: Cytotoxicity against human A549 cells by MTT assay. Format: functional, cell-based.
The subject of assay [12] is A2780. Put plainly: Cytotoxicity against human A2780 cells by MTT assay.

Values after ≈ are worked out from the molar mass of the structure shown.

On to `Oc1cccc2c1[C@@H](O)[C@H]1O[C@H]1C21Oc2cccc3cccc(c23)O1`, for which the MIC (usually the least concentration at which growth counts as inhibited) in assay [1] came to 25 µg/mL (≈ 74.8 µM); in [2], 37.5 µg/mL (≈ 112 µM); in assay [3] it was 25 µg/mL (≈ 74.8 µM); in assay [4], 37.5 µg/mL (≈ 112 µM); in assay [5] it was 37.5 µg/mL (≈ 112 µM); in assay [6], 37.5 µg/mL (≈ 112 µM). Also, the IC50 – broadly, the concentration that inhibits the measured activity by half – in assay [7] is 32.3 µg/mL (≈ 96.6 µM); in assay [8], > 10 µM; in assay [9], > 10 µM; in assay [10] it was > 10 µM; in assay [11], > 10 µM; in assay [12], > 10 µM.

Take `O=C1C=C[C@H](O)[C@@]23O[C@@]12C1(Oc2cccc4cccc(c24)O1)[C@H](O)[C@@H](O)[C@@H]3O`: the minimum inhibitory concentration (MIC) was determined as 200 µg/mL (≈ 520 µM) in [1]; 200 µg/mL (≈ 520 µM) in [2]; 200 µg/mL (≈ 520 µM) in [3]; 200 µg/mL (≈ 520 µM) in assay [4]; 150 µg/mL (≈ 390 µM) in [5]; 150 µg/mL (≈ 390 µM) in assay [6]. Moreover, the IC50 in assay [7] is > 200 µg/mL; in [8], > 10 µM; in assay [9] it was > 10 µM; in [10], > 10 µM; in assay [11] it was > 10 µM; in assay [12], > 10 µM.

As for `O=C1C[C@@H](O)[C@H](O)[C@@]23O[C@@]12C1(Oc2cccc4cccc(c24)O1)[C@@H]1O[C@@H]1[C@@H]3O`, the MIC in assay [1], in assay [2], in assay [3], in assay [4], in [5] and in [6] was 75 µg/mL (≈ 195 µM) in each case. Besides, the IC50 is > 200 µg/mL in assay [7]; 1.7 µM in assay [8]; 3.3 µM in assay [9]; 3.3 µM in [10]; 3.2 µM in [11]; 5.8 µM in assay [12].

Consider `CO[C@@H]1CC(=O)[C@]23O[C@]2([C@@H](O)[C@H]2O[C@H]2C32Oc3cccc4cccc(c34)O2)[C@H]1O`, for which the MIC came to 37.5 µg/mL (≈ 94.1 µM) in assay [1]; 50 µg/mL (≈ 126 µM) in assay [2]; 50 µg/mL (≈ 126 µM) in assay [3]; 37.5 µg/mL (≈ 94.1 µM) in assay [4]; 37.5 µg/mL (≈ 94.1 µM) in assay [5]; 37.5 µg/mL (≈ 94.1 µM) in [6]. Besides, the IC50 in assay [7] is > 200 µg/mL; in assay [8], > 10 µM; in assay [9], 6.4 µM; in [10] it was > 10 µM; in [11], 8.7 µM; in [12], > 10 µM.

As for `Oc1ccc(O)c2c1[C@@H](O)[C@H]1O[C@H]1C21Oc2cccc3cccc(c23)O1`, the MIC in [1] was 100 µg/mL (≈ 285 µM); in [2], 250 µg/mL (≈ 714 µM); in assay [3], 250 µg/mL (≈ 714 µM); in [4], 250 µg/mL (≈ 714 µM); in assay [5] it was 200 µg/mL (≈ 571 µM); in [6] it was 200 µg/mL (≈ 571 µM). Further, the IC50 in [7] was 76.7 µg/mL (≈ 219 µM); in [8], > 10 µM; in [9] it was > 10 µM; in assay [10] it was > 10 µM; in assay [11] it was > 10 µM; in assay [12], > 10 µM.

For `O=C1C[C@@H](O)C2(Oc3cccc4cccc(c34)O2)c2c(O)ccc(O)c21`, the MIC is 37.5 µg/mL (≈ 107 µM) in [1]; 37.5 µg/mL (≈ 107 µM) in assay [2]; 50 µg/mL (≈ 143 µM) in assay [3]; 37.5 µg/mL (≈ 107 µM) in assay [4]; 37.5 µg/mL (≈ 107 µM) in [5]; 50 µg/mL (≈ 143 µM) in assay [6]. The half-inhibitory concentration (IC50) in assay [7] was 64.8 µg/mL (≈ 185 µM); in [8], > 10 µM; in [9] it was > 10 µM; in assay [10], > 10 µM; in assay [11] it was > 10 µM; in [12], > 10 µM.

In the case of `Oc1ccc(O)c2c1C=C[C@@H](O)C21Oc2cccc3cccc(c23)O1`, the MIC in assay [1] came out at 50 µg/mL (≈ 150 µM); in [2], 37.5 µg/mL (≈ 112 µM); in [3], 37.5 µg/mL (≈ 112 µM); in assay [4], 37.5 µg/mL (≈ 112 µM); in assay [5], 25 µg/mL (≈ 74.8 µM); in [6], 37.5 µg/mL (≈ 112 µM). Besides, the IC50 in [7] was 35.9 µg/mL (≈ 107 µM); in assay [8], > 10 µM; in assay [9] it was > 10 µM; in assay [10] it was > 10 µM; in assay [11] it was > 10 µM; in assay [12], > 10 µM.

As for `O=C1C(Cl)=CC2(Oc3cccc4cccc(c34)O2)[C@]23O[C@]12[C@H](O)CCC3=O`, the MIC in assay [1] stood at 50 µg/mL (≈ 130 µM); in assay [2], 25 µg/mL (≈ 65 µM); in assay [3], 25 µg/mL (≈ 65 µM); in assay [4], 25 µg/mL (≈ 65 µM); in assay [5] it was 25 µg/mL (≈ 65 µM); in assay [6], 25 µg/mL (≈ 65 µM). Moreover, the IC50 amounted to 9.1 µg/mL (≈ 23.7 µM) in assay [7]; 4.2 µM in [8]; 2.5 µM in [9]; 2.6 µM in [10]; 1.6 µM in assay [11]; 1.3 µM in assay [12].

As for `O=C1CC[C@@H](O)[C@@]23O[C@@]12C1(Oc2cccc4cccc(c24)O1)[C@H](O)[C@@H](O)[C@@H]3O`, the MIC in [1], in assay [2], in [3], in assay [4], in assay [5] and in assay [6] was > 250 µg/mL each time. The half-maximal inhibitory concentration (IC50) in [7] was > 200 µg/mL; in assay [8] it was > 10 µM; in assay [9], > 10 µM; in [10], > 10 µM; in assay [11], > 10 µM; in assay [12] it was > 10 µM.

Regarding `O[C@@H]1[C@@H](O)C2(Oc3cccc4cccc(c34)O2)[C@@]23O[C@@]2([C@@H](O)C=C[C@H]3O)[C@H]1O`, the MIC in assay [1], in assay [2], in assay [3], in [4], in assay [5] and in [6] was > 250 µg/mL throughout. Moreover, the half-inhibitory concentration (IC50) in [7] was > 200 µg/mL; in [8], > 10 µM; in [9], > 10 µM; in [10], > 10 µM; in assay [11], > 10 µM; in [12], > 10 µM.

For the molecule `O[C@@H]1[C@@H](O)C2(Oc3cccc4cccc(c34)O2)[C@@]23O[C@@]2([C@@H](O)CC[C@H]3O)[C@H]1O`, the MIC in [1], in assay [2], in assay [3], in [4], in assay [5] and in [6] was > 250 µg/mL each time. In addition, the IC50 is > 200 µg/mL in [7]; > 10 µM in assay [8]; > 10 µM in assay [9]; > 10 µM in assay [10]; > 10 µM in [11]; > 10 µM in assay [12].

Take `O=C1C[C@H](O)[C@H](O)C2=C[C@H](O)[C@@H](O)C3(Oc4cccc5cccc(c45)O3)[C@]12O`: the MIC in assay [1], in assay [2], in assay [3], in [4], in [5] and in assay [6] was > 250 µg/mL each time. Besides, the IC50 in assay [7] is > 200 µg/mL; in [8], > 10 µM; in [9], > 10 µM; in assay [10] it was > 10 µM; in assay [11], > 10 µM; in assay [12] it was > 10 µM.

As to `O=C1CCC2(Oc3cccc4cccc(c34)O2)c2c(Cl)ccc(O)c21`, the MIC in assay [1], in [2], in assay [3], in [4], in [5] and in assay [6] was > 250 µg/mL each time. In addition, the IC50 in assay [7] is > 200 µg/mL; in assay [8], > 10 µM; in assay [9], > 10 µM; in assay [10], > 10 µM; in assay [11], > 10 µM; in assay [12], > 10 µM.

Take `O=C1C[C@H](O)[C@H](O)[C@@]23O[C@@]12C1(Oc2cccc4cccc(c24)O1)[C@@H]1O[C@@H]1[C@@H]3O`: the minimal inhibitory concentration (MIC) in assay [1], in assay [2], in assay [3], in assay [4], in [5] and in [6] was > 250 µg/mL each time. Besides, the IC50 is > 200 µg/mL in [7]; > 10 µM in assay [8]; > 10 µM in assay [9]; > 10 µM in assay [10]; > 10 µM in [11]; > 10 µM in [12].

Consider `O=C1C=C[C@H](O)[C@@]23O[C@@]12C1(Oc2cccc4cccc(c24)O1)[C@@H]1O[C@@H]1[C@@H]3O`, for which the MIC in assay [1], in assay [2], in [3], in assay [4], in [5] and in [6] was 50 µg/mL (≈ 136 µM) in each case. Also, the IC50 is 105 µg/mL (≈ 287 µM) in assay [7]; > 10 µM in assay [8]; 5.1 µM in [9]; > 10 µM in assay [10]; 8.8 µM in assay [11]; > 10 µM in assay [12].

Consider `COC(=O)Nc1nc2ccccc2[nH]1` [CARBENDAZIM], for which, in assay [7], the IC50 turned out to be 6.3 µg/mL (≈ 33 µM).

`CN[C@@H]1[C@H](O[C@H]2[C@H](O[C@H]3[C@H](O)[C@@H](O)[C@H](N=C(N)N)[C@@H](O)[C@@H]3N=C(N)N)O[C@@H](C)[C@]2(O)C=O)O[C@@H](CO)[C@H](O)[C@H]1O.CN[C@@H]1[C@H](O[C@H]2[C@H](O[C@H]3[C@H](O)[C@@H](O)[C@H](N=C(N)N)[C@@H](O)[C@@H]3N=C(N)N)O[C@@H](C)[C@]2(O)C=O)O[C@@H](CO)[C@H](O)[C@H]1O.O=S(=O)(O)O.O=S(=O)(O)O.O=S(=O)(O)O` [STREPTOMYCIN SULFATE]: the minimum inhibitory concentration (MIC) in assay [1] worked out at 5 µg/mL; in [2] it was 5 µg/mL; in assay [3], 5 µg/mL; in assay [4], 5 µg/mL; in assay [5], 7.5 µg/mL; in assay [6] it was 10 µg/mL.
